# The list is not random: actives were taken first. Their share in the collection is about 2.2%.
# MCL1 BIM primary = MCL1-BIM-BH3 interaction inhibition (human); GST-MCL1 / FITC-Bim-BH3 fluorescence polarization; inhibition, % at 10.9 µM; 0.68% of 320,000 active;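 active = inhibition above the mean inhibition of all tested compounds plus 3 SD, set per campaign, cut at about 40% in these data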;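 note: higher means more loss of mP so more displacement of Bim peptide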
# Mcl1-Noxa inh = Mcl-1/Noxa interaction inhibition | 1.5% of 220,000 active | TR-FRET Mcl-1/Noxa peptide binding, 2 h | inhibition, % at 21.7 µM | AID 1022 | Q07820;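 active = compounds that cut the protein-peptide binding signal by more than 50% relative to plate controls in a single-dose test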;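 note: His-tagged Mcl-1 with rhodamine Noxa BH3 peptide and terbium anti-His antibody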
# Mcl1-Bid inh = Mcl-1/Bid interaction inhibition. inhibition, % at 21.7 µM. Q07820. 0.97% of 220,000 active. TR-FRET Mcl-1/Bid-Dy647 peptide binding, 1536-well;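 active = compounds that cut the binding signal by more than half at the single screening dose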;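 note: His-tagged Mcl-1 with europium anti-His antibody binding Bid BH3 peptide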
# Bim-Mcl-1 = inhibitors of Bim-Mcl-1 interaction, human | Q07820 | Bead-based flow cytometry, Bim peptide-Mcl-1 binding | inhibition, % at 10 µM | 0.1% of 190,000 active | AID 1009; in the data active = inhibition above about 40%
# RBBP9 inhibitor = inhibitors of human serine hydrolase RBBP9. O75884. recombinant RBBP9, FP-Rh probe fluorescence polarization. inhibition, % at 7.94 µM. 0.2% of 220,000 active;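 active = inhibition above the campaign mean of all tested compounds plus 3 SD, cut at about 14% in these data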
# Target sequence (O75884 whole entry, looked up): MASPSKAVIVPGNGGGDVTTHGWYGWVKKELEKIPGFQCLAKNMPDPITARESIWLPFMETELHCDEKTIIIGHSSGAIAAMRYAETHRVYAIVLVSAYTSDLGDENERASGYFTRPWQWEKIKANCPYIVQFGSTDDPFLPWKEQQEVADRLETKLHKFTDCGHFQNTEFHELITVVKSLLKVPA
#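 system = RBBP9 protein | input = RBBP9 at 2.5 µM in dispensed solution, before mixing | measured by = fluorescence polarization (mP), excitation 525 nm, emission 598 nm | incubation = enzyme-compound preincubation 30 min, then probe labeling 45 min, 25 °C | buffer or medium = Tris-NaCl-Pluronic buffer, pH 8.0 | compound = single dose 7.94 µM | also added = FP-Rh probe, 375 nM dispensing solution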
# EBV gp42 inh = blocks Epstein-Barr virus glycoprotein 42 binding; AID 1085; 0.42% of 220,000 active; Fluorescence polarization binding assay, mP read-out; inhibition, % (tested at 21.74 µM); in the data active = inhibition above about 50%
# Target sequence (Q1HVG2 whole entry, looked up): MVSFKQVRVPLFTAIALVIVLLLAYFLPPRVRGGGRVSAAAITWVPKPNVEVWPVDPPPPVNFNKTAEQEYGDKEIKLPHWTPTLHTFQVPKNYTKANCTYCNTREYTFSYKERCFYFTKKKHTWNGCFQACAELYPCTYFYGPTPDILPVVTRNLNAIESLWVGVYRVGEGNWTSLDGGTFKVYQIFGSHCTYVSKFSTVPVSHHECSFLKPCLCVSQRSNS
# Numbers stand for hits; 0 = inactive; - = not tested or not shown.
SMILES,MCL1 BIM primary,Mcl1-Noxa inh,Mcl1-Bid inh,Bim-Mcl-1,RBBP9 inhibitor,EBV gp42 inh
C=CCn1c(O)c(C2=c3ccccc3=NC2=O)sc1=Nc1ccc(O)cc1,0,52,0,-,-,0
N=c1cc(C2(O)CCCCC2)n2c(nc3ccccc32)s1,0,0,98,0,0,0
CN1CCN(C(=O)C2=C[C@@H](c3ccc(C(F)(F)F)cc3)C[C@@H](OCc3ccc(CO)cc3)O2)CC1,0,0,0,0,0,0
CC1CC(C)CN(CCOCCSc2ccccc2)C1 (configuration not stated),0,0,69,0,0,0
O=C1NC(CCc2ccccc2)C(=O)N1Cc1ccccc1Cl (configuration not stated),0,0,95,0,0,0
COc1cc(/C=N/NC(=O)c2ccc(COc3cc(C)ccc3C(C)C)cc2)cc(OC)c1O,0,51,0,0,0,0
Cc1cccc(OC(C)C(=O)N2CCN(Cc3ccc4c(c3)OCO4)CC2)c1 (configuration not stated),0,-,-,-,-,-
COc1ccc(-c2ccc(C(=O)O)o2)c([N+](=O)[O-])c1,0,0,0,0,0,0
CC(c1ccccc1)N(C)C(=O)CSc1nnc(C2CC2)n1C1CC1 (configuration not stated),0,-,-,-,-,-
COCCCNc1ncnc2c1sc1nc(-c3ccco3)c3c(c12)CC(C)(C)OC3,0,0,0,-,0,0
COc1ccc(C(c2c(O)nc[nH]c2=O)c2c(O)nc[nH]c2=O)cc1,0,0,0,-,0,0
O=C(Cc1nc2ccccc2[nH]c1=O)c1ccccc1,-,0,0,0,0,52
C=CCn1c(N2CCCCCC2)nc2c1c(=O)n(C)c(=O)n2C,0,98,0,0,0,0
Nc1ccc(Nc2nc(-c3cc4ccccc4oc3=O)cs2)cc1,0,59,0,0,0,0
CN(C)c1ccc(/C=C/c2ccc3ccccc3[n+]2C)cc1,0,0,0,0,0,0
COc1ccc(CN(CCN)C2CC(C)N(C)CC2C)cc1 (configuration not stated),0,-,-,-,-,-
Cc1cc(C)c2c(N)c(C(=O)c3ccc(Cl)c(Cl)c3)sc2n1,0,0,0,0,0,0
O=C(Cn1cnc2cc([N+](=O)[O-])ccc2c1=O)Nc1cccc(S(=O)(=O)N2CCOCC2)c1,0,53,0,0,0,0
CCOC(=O)C1CCCN(Cc2cccs2)C1 (configuration not stated),0,0,55,0,0,0
CC1(C2CC2)NC(=O)N(CC(=O)NCc2ccc(Cl)cc2Cl)C1=O (configuration not stated),0,-,-,-,-,-
CC(=O)c1ccc(NC(=O)C2Cc3ccccc3CN2C(=O)c2ccccc2)cc1 (configuration not stated),0,0,0,0,0,0
COc1cc(C(=O)Nc2ccc(N(C)C)cc2)c([N+](=O)[O-])cc1OC,0,69,0,0,0,0
Cc1cccc(C)c1OCC(O)Cn1ccnc1C (configuration not stated),0,0,0,0,-,84
Cc1cc(-c2ccccc2)c(C#N)c(=S)[nH]1,0,0,0,0,0,82.7
CN(C)c1ccc(/C=C/c2nc3ccccc3c(=O)[nH]2)cc1,0,-,-,-,-,-
SMILES,MCL1 BIM primary,Mcl1-Noxa inh,Mcl1-Bid inh,Bim-Mcl-1,RBBP9 inhibitor,EBV gp42 inh
CC(C)C(=O)NC(c1cccs1)c1cc([N+](=O)[O-])c2cccnc2c1O (configuration not stated),0,63,55,0,0,0
O=C(c1ccc(F)cc1)N(NC(=O)C(O)(c1ccccc1)c1ccccc1)c1ccccc1,0,0,0,0,0,0
O=C(NCc1ccco1)C1CCCN1C(=O)NCc1ccccc1 (configuration not stated),0,0,0,0,0,0
N=C1S/C(=C\c2ccco2)C(=O)N1c1ccc2c(c1)OCO2,0,84,0,0,0,0
Cc1ccccc1C(=O)Nc1ccc2c(C#N)c3nc4ccccc4nc3n2c1,0,70.4,84.1,0,0,112.3
CSc1ncccc1C(=O)Nc1ccc(S(=O)(=O)N2CCCC2)cc1,0,-,-,-,-,-
CCCCCCn1cnc2c(c1=O)c1nc3ccccc3nc1n2/N=C/c1ccco1,-,0,58,0,0,0
Fc1cccc(F)c1/C=C/c1ccc2ccccc2n1,0,0,0,0,0,0
O=c1c(C(c2ccc(O)cc2)c2c(O)nc3n(c2=O)CCCS3)c(O)nc2n1CCCS2,0,52,0,0,0,0
S=c1[nH]nc(-c2cccc(Cl)c2)n1CCN1CCCCC1,0,0,95,0,0,0
COC(=O)c1ccccc1NC(=O)CN1CCC(n2nnc3cc(C(F)(F)F)ccc32)CC1,0,0,0,0,0,0
Cc1c(Cl)cnc(NC(=O)COC(=O)c2ccc3ncsc3c2)c1Cl,0,58.4,66.0,0,0,0
Cc1cc(-c2cccs2)c2c(N)c(C(=O)c3ccc4c(c3)OCO4)sc2n1,0,0,0,0,0,133
O=C(Nc1cccc(/C=C/c2nc3ccccc3c(=O)[nH]2)c1)c1ccccc1Cl,0,0,0,-,0,0
COc1cc(Br)cc(CNc2ccc(F)c([N+](=O)[O-])c2)c1O,0,0,0,0,0,0
COc1ccc2c(c1)CCc1c-2nc2ccccc2c1N1CCOCC1,0,0,0,-,0,0
O=C(Nc1ccc(N2CCOCC2)cc1)c1ccc(Cl)nc1,0,0,0,0,0,0
O=c1[nH]c(CSc2ncccn2)nc2c1cnn2-c1ccccc1,0,58,0,0,0,0
Cc1ccc([N+](=O)[O-])cc1N=Nc1c(-c2ccc([N+](=O)[O-])cc2)[nH]n(C(N)=S)c1=O,-,110.9,67.8,0,0,106.7
Cc1cccc(-n2ncc3c2CCCC3NC(=O)C2=CC(=O)CC(C)(C)O2)c1C (configuration not stated),0,-,-,-,-,-
CSc1nc(SCCN(C)C)c2c3c(sc2n1)COC(C)(C)C3,0,0,0,-,0,0
Cc1ccc(-c2nn(CC(=O)NCc3cc(-c4nn(C)c(=O)c5ccccc45)ccc3C)c(=O)c3ccccc23)cc1,0,0,79,0,0,0
Cc1cccn2c(=O)c3cc(C(=O)NCc4ccco4)c(=N)n(CCOCCO)c3nc12,43,0,0,0,0,75
Cc1cc(C)c2c(N)c(C(=O)c3ccc(Cl)cc3)sc2n1,0,0,0,0,0,0
CCN(CC(=O)Nc1ccc2c(c1)OCCO2)C(=O)CC(NC(C)=O)c1ccccc1 (configuration not stated),0,-,-,-,-,-
O=C(OCCN1C(=O)c2cccc3c(N4CCOCC4)ccc(c23)C1=O)c1ccccc1Cl,0,0,0,0,0,145.6
COCCNC(=O)CC(NS(=O)(=O)c1ccc(C)cc1)c1ccco1 (configuration not stated),0,0,0,0,0,0
COc1ccc(S(=O)(=O)Nc2ccccc2C(=O)N2CCOCC2)cc1Cl,0,-,-,-,-,-
